High-throughput results from PubChem.
STAT1 activator = increases IFN-gamma driven STAT1 reporter signal. 2.6% of 200,000 active. activation (% of control), % at 5.5 µM. NIH 3T3 STAT1-luciferase reporter, luminescence; 100% = IFN-gamma alone, no compound;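 active = activation above the screen-wide mean activation plus 3 SD, cut at about 130% in these data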;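 note: raw ratio to IFN-gamma control signal so 100% means no change and 0% no light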
STAT3 activator = increases IL-6 driven STAT3 reporter signal. U3A cells, IL-6 STAT3-luciferase reporter, luminescence; 100% = signal with IL-6 EC80 alone. activation (% of control), % at 5.6 µM. 0.91% of 190,000 active;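 active = activation above the screen-wide mean of compound activation plus 3 SD, cut at about 130% in these data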;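 note: 0% = background luminescence of wells with medium and substrate only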
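Test system: human U3A cells carrying STAT3-luciferase construct; control set: IL-6-only wells as 100% reference; timing: compound pre-incubation 1 h before IL-6, then 6 h stimulation at 37 °C; also added: IL-6 stimulus at 33 ng/mL final; evaluation: % activation versus median of IL-6-stimulated wells; detection: reporter luminescence signal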
NF-kB neuron act = raises NF-kB expression in human neuronal cells; fold change at 12.5 µM; NF-kB reporter expression; active compounds read high; 1.6% of 190,000 active; in the data active = fold change above about 3.3
APP 5'UTR act = APP 5'UTR luciferase reporter activation. SH-SY5Y APP 5'UTR luciferase reporter, luminescence; zero percent = DMSO vehicle wells. activation, % at 2 µM. 1% of 190,000 active. AID 1276;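 active = activation above a set limit, based on mean plus 3 SD of controls, cut at about 140% in these data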
STAT3 inh = reduces IL-6 driven STAT3 reporter signal | 0.89% of 190,000 active | inhibition, % at 5.5 µM | AID 862 | U3A cells, IL-6 STAT3-luciferase reporter, luminescence; host cell line lacks STAT1;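 active = inhibition above the mean inhibition across all screened compounds plus 3 SD, cut at about 44% in these data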;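 note: 0% = DMSO only wells and 100% = 100 µM nifuroxazide control wells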
STAT1 blocker = STAT1 signaling inhibition; NIH 3T3 STAT1-luciferase reporter, IFN-gamma, luminescence; 0.35% of 200,000 active; AID 920; inhibition, % at 5.5 µM;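 active = inhibition above a set limit, the mean inhibition across all tested compounds plus 3 SD, cut at about 34% in these data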;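 note: 0% = IFN-gamma with DMSO and 100% = IFN-gamma with 300 µM nifuroxazide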
* = called active by the depositor; . = not tested or not shown. In the library only some 4.9% were active in any assay of this set; here they are far more common.

SMILES	STAT1 activator	STAT3 activator	NF-kB neuron act	APP 5'UTR act	STAT3 inh	STAT1 blocker
COc1ccc(CNC(=O)c2cc(-c3cccs3)on2)cc1	106	104	1.3	2	0	-7
Cc1cccc(-c2nsc(SCC(=O)Nc3nccs3)n2)c1	102	103	1.4	19	0	-2
CCC(=O)c1cc2c(C)cc(=O)oc2c(C)c1OC(=O)C(C)C	101	106	1.3	19	-3	-1
COc1ccc(OCC(=O)Nc2nc3ccccc3[nH]2)cc1	106	99	2.2	50	5	-7
CN(C)c1cccc(-c2nnc(SCCCC#N)o2)c1	121	93	3.1	154*	19	-23
CN1C(=O)/C(=C/c2cc(C(C)(C)C)c(O)c(C(C)(C)C)c2)NC1=S	86	96	0.47	1	6	14
COCCN(CCOC)S(=O)(=O)c1ccc(C(=O)Nc2sc3c(c2C(N)=O)CCCCC3)cc1	129*	105	0.52	90	-6	-31
COc1ccc2cc(/C=N/O)c(Cl)nc2c1	129*	94	1.8	25	9	-33
Cc1ccc(-n2c(C)cc(/C=c3/sc4nc5ccccc5n4c3=O)c2C)cc1	61	50	0.38	-27	63*	43*
COc1ccc2nc(NC(=O)Cc3cccs3)sc2c1	136*	95	2.9	71	7	-46
COc1ccc(NC(=O)c2ccco2)c([N+](=O)[O-])c1	138*	92	2.5	49	5	-41
CN(C)c1oc(-c2ccc(Cl)cc2)nc1S(=O)(=O)c1ccccc1	131*	92	0.97	-13	13	-34
O=C(NCc1ccc(F)cc1)Nc1cccc(Cl)c1	116	107	1.8	44	-3	-17
COc1ccc(/C(N)=N/OC(=O)c2ccco2)cc1	50	56	0.96	182*	57*	53*
CC(NC(=O)/C=C/c1ccco1)c1nc2ccccc2n1Cc1cccc(Cl)c1 (stereo not given)	98	107	1.5	-6	-10	2
COc1ccc(C(=O)O/N=C(/C)c2cccs2)cc1	120	98	1.2	4	1	-21
CN1CCN(Cn2cc(/C=C/C(=O)c3ccccc3)c3ccccc32)CC1	131*	91	13*	165*	16	-34
O=C(CCN1C(=O)c2ccccc2C1=O)Nc1ccc(-c2cn3ccsc3n2)cc1	114	87	1.6	11	19	-16
NS(=O)(=O)c1ccc(N/N=C/c2ccccc2Br)cc1	127	103	1.3	33	2	-29
O=c1[nH]snc1N1CCOCC1	100	106	1.2	-9	-2	-3
Cc1ccc(C)n1NC(=O)c1ccccc1[N+](=O)[O-]	103	98	1.1	42	5	-4
CCN(CC)c1ccc(/C=N/NC(=S)NC)c(O)c1	117	96	5.9*	-13	11	-18
Cc1ccc2nc3cc([N+](=O)[O-])cc([N+](=O)[O-])c3cc2c1	85	90	5.3*	-63	14	15
COc1ccc(CNC(=O)c2c(C)oc3c2C(=O)c2ccccc2C3=O)cc1	111	102	0.34	-10	-2	-12
Cc1ccc(S(=O)(=O)N2CCOCC2)cc1NC(=O)COC(=O)c1cc(=O)c2ccccc2o1	102	99	1	-7	10	-2
SMILES	STAT1 activator	STAT3 activator	NF-kB neuron act	APP 5'UTR act	STAT3 inh	STAT1 blocker
Cc1ccc(/C=C/C(=O)c2c(C)nc3ccccn23)cc1	147*	98	3.6*	196*	8	-51
Clc1cccc(N2CCN(Cc3nnc(-c4ccccc4)o3)CC2)c1	96	97	1.1	7	6	3
CCc1ccc(-c2ccc(SCC(=O)NCC3CCCO3)nn2)cc1 (stereo not given)	110	96	2.4	41	11	-12
CC1=CC(C)(C)N2C(=O)C3(C(C#N)=C(N)Oc4cc(O)ccc43)c3cccc1c32 (stereo not given)	131*	96	0.97	-15	7	-34
COCCNC(=S)N1CCC(NC(=O)c2ccco2)CC1	101	96	1.2	9	9	-3
CCSc1nnc(Nc2ccc(C)cc2)s1	143*	103	3.4*	70	2	-47
Cc1nc([N+](=O)[O-])c(C(=O)OCc2cccc(Br)c2)n1C	101	87	1.4	9	18	-3
Nc1c(C(=O)N2CCOCC2)sc2nc3c(cc12)CCC3	122	90	3.4*	109	14	-26
